# Measured values: ChEMBL document CHEMBL1641522 (Bioorg Med Chem, 2011)
# Active and inactive are the calls of the source. The calls are words filed in the database; no cut-off is given here.
# Key:
# [1] = target: T1, Tubulin (Sus scrofa) (UniProt P02554+P02550); test: Binding affinity to porcine tubulin incubated for 30 mins followed by UV irradiation at 365 nm for 30 seconds at distance of 10 cm on ice by SDS-PAGE analysis; assay type: protein assay
# Summary of the method: (§1)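 Tubulin (2 µM) in MES buffer pH 6.8 with 1 mM GTP and 2% DMSO, incubated with compound 30 min at 37 °C. Irradiated at 365 nm, 10 cm, on ice, 0–30 s. Separated by 10% SDS–PAGE and blotted to PVDF. Labelled tubulin detected with streptavidin–HRP/ECL chemiluminescence.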
# [2] = target: T1, Tubulin (Sus scrofa); test: Binding affinity to porcine tubulin at 2 uM incubated for 30 mins by SDS-PAGE analysis; assay type: protein assay; summary of the method: as §1
# [3] = target: Tubulin (Sus scrofa, UniProt P02554+P02550); test: Binding affinity to porcine tubulin after 1 hr by spectrofluorometric analysis; assay type: protein assay
# Summary of the method: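 Purified porcine tubulin (0.5 µM) in MES buffer pH 6.8 at 37 °C, titrated with compound. Kd derived from the quenching titration.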
# [4] = target: T1, Tubulin (Sus scrofa); test: Binding affinity to porcine tubulin at 2 uM incubated for 30 mins followed by UV irradiation at 365 nm at distance of 10 cm on ice by SDS-PAGE analysis in presence of D-biotin; assay type: protein assay
# Summary of the method: (§2)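 Competition labelling. […] Probe (2 µM, 2% DMSO final) was then added for 30 min at 37 °C. Irradiated at 365 nm, 10 cm, on ice for 30 s. Read by 10% SDS–PAGE and streptavidin–HRP/ECL blot.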
# [5] = target: T1, Tubulin (Sus scrofa); test: Binding affinity to porcine tubulin at 2 uM incubated for 30 mins followed by UV irradiation at 365 nm at distance of 10 cm on ice by SDS-PAGE analysis; assay type: protein assay; conditions: TDE = time-dependent effect; summary of the method: as §1
# [6] = target: T1, Tubulin (Sus scrofa); test: Binding affinity to porcine tubulin at 2 uM incubated for 30 mins followed by UV irradiation at 365 nm at distance of 10 cm on ice by SDS-PAGE analysis in presence of colchicine; assay type: protein assay; summary of the method: as §2
# [7] = system: HT-29; test: Cytotoxicity against human HT-29 cells after 72 hrs by XTT/PMS method; assay type: functional, cell-based; conditions: HT-29, 72 h
# Summary of the method: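 HT-29 colorectal adenocarcinoma cells in McCoy's 5A with 10% FBS, seeded at 5000 cells/well the day before. DMSO stocks serially diluted to 20 µM–2 pM final, exposed 72 h. XTT 0.1 mg/mL with 25 µM PMS added for 1 h. Formazan read at 492 nm, corrected at 690 nm. IC50 from triplicate experiments.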
# [8] = target: T1, Tubulin (Sus scrofa); test: Binding affinity to porcine tubulin at 2 uM incubated for 30 mins followed by UV irradiation at 365 nm at distance of 10 cm on ice by SDS-PAGE analysis in presence of plinabulin; assay type: protein assay; summary of the method: as §2
# [9] = target: T1, Tubulin (Sus scrofa); test: Ratio of compound Kd to plinabulin Kd for porcine tubulin; assay type: protein assay
# [10] = system: HT-29; test: Ratio of compound IC50 to plinabulin IC50 for human HT-29 cells; assay type: functional
# T1 sequence (P02550 whole entry, looked up): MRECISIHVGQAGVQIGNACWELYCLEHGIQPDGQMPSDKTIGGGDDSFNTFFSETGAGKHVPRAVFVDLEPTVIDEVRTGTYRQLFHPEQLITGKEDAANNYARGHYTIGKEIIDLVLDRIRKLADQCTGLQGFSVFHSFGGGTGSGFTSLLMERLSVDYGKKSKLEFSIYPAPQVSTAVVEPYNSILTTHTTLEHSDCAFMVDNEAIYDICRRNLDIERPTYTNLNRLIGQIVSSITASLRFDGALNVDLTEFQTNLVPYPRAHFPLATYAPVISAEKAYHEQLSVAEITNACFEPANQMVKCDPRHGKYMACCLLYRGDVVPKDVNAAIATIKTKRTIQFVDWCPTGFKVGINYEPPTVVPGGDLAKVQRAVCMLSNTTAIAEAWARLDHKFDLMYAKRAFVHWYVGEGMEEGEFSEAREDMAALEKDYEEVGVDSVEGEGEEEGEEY
# T1 sequence (P02554 whole entry, looked up): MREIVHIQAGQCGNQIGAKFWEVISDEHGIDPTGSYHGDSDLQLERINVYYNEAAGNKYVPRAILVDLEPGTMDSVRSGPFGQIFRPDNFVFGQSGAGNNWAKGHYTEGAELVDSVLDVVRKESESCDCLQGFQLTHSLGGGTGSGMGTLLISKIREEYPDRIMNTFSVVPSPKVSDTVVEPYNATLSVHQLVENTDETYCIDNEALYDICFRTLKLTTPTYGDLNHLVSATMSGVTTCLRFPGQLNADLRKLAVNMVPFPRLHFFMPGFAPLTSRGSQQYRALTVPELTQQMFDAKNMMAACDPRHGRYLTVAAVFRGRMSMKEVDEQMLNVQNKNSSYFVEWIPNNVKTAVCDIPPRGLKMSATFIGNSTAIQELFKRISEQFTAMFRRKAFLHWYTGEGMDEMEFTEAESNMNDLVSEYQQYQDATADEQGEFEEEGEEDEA
SMILES,Activity [1],Activity [2],Kd [3],Activity [4],Activity [5],Activity [6],IC50 [7],Activity [8],Ratio [9],Ratio IC50 [10]
CC(C)(Cc1cn(CCCNC(=O)CCCCCNC(=O)CCCCCNC(=O)CCCC[C@@H]2SC[C@@H]3NC(=O)N[C@@H]32)nn1)c1ocnc1/C=c1\[nH]c(=O)/c(=C/c2cccc(C(=O)c3ccccc3)c2)[nH]c1=O (stereo in doubt),Dose-dependent effect,inactive,17.9 µM,inactive,tde,inactive,9790 nM,inactive,17,725
COc1cc2c(c(OC)c1OC)-c1ccc(OC)c(=O)cc1[C@@H](NC(C)=O)CC2 [COLCHICINE],,,,,,,16.6 nM,,,
CC(C)(C)c1[nH]cnc1/C=c1\[nH]c(=O)/c(=C/c2ccccc2)[nH]c1=O [PLINABULIN],,,,,,,13.5 nM,,,
